Measurements from ChEMBL document CHEMBL4689842, “EUbOPEN Chemogenomics Library wave 1” (2021).

System: U2OS
Test: Multiplex assay against U2OS
Format: toxicity, cell-based
Settings: human
How it was run: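 With compound added, live cells were imaged on a CQ1 microscope at 37°C and 5% CO2; staining with Hoechst33342, BioTracker Green Microtubule Cytoskeleton Dye, MitoTracker Red and Annexin V Alexa Fluor 680 had been done at seeding. The CellPathfinder machine-learning gating scheme split cells into Hoechst high-intensity objects or normal cells, normal cells into healthy, pyknosed or fragmented nuclei, and pyknosed cells into mitotic or apoptotic. The tubulin, mitochondrial-mass and membrane-permeability phenotypes are per cents of healthy-nucleus cells.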

[1] = 12 h, 1 µM, compound concentration 1 uM, replicate 1
[2] = 12 h, 1 µM, compound concentration 1 uM, replicate 2
[3] = 12 h, 10 µM, compound concentration 10 uM, replicate 1
[4] = 12 h, 10 µM, compound concentration 10 uM, replicate 2
[5] = 24 h, 1 µM, compound concentration 1 uM, replicate 1
[6] = 24 h, 1 µM, compound concentration 1 uM, replicate 2
[7] = 24 h, 10 µM, compound concentration 10 uM, replicate 1
[8] = 24 h, 10 µM, compound concentration 10 uM, replicate 2
[9] = 48 h, 1 µM, compound concentration 1 uM, replicate 1
[10] = 48 h, 1 µM, compound concentration 1 uM, replicate 2
[11] = 48 h, 10 µM, compound concentration 10 uM, replicate 1
[12] = 48 h, 10 µM, compound concentration 10 uM, replicate 2

## CN1CCN(c2ccc(OC(F)(F)F)c(Nc3ncc4c(n3)-c3c(c(C(N)=O)nn3CCO)CC4)c2)CC1 [ONVANSERTIB]
[1]
  Population Apoptotic (%): 36%
  Population Fragmented Nuclei (%): 14%
  Population Healthy Nuclei (%): 78%
  Population Hoechst High Intensity Objects (%): 6%
  Population Membrane Permeable-Phenotype (%): 11%
  Population Mitochondria Different-Phenotype (%): 10%
  Population Mitotic Cells (%): 63%
  Population Normal (%): 94%
  Population Pyknosed Nuclei (%): 7%
  Population Tubulin-Different-Phenotype (%): 13%
  Total Cell Count: 569
[2]
  Population Apoptotic (%): 25%
  Population Fragmented Nuclei (%): 11%
  Population Healthy Nuclei (%): 80%
  Population Hoechst High Intensity Objects (%): 14%
  Population Membrane Permeable-Phenotype (%): 0%
  Population Mitochondria Different-Phenotype (%): 14%
  Population Mitotic Cells (%): 75%
  Population Normal (%): 85%
  Population Tubulin-Different-Phenotype (%): 16%
  Total Cell Count: 66
[3]
  Population Apoptotic (%): 72%
  Population Fragmented Nuclei (%): 10%
  Population Healthy Nuclei (%): 79%
  Population Hoechst High Intensity Objects (%): 6%
  Population Membrane Permeable-Phenotype (%): 3%
  Population Mitochondria Different-Phenotype (%): 77%
  Population Mitotic Cells (%): 27%
  Population Normal (%): 93%
  Population Pyknosed Nuclei (%): 10%
  Population Tubulin-Different-Phenotype (%): 84%
  Total Cell Count: 150
[4]
  Population Apoptotic (%): 40%
  Population Fragmented Nuclei (%): 9%
  Population Healthy Nuclei (%): 78%
  Population Hoechst High Intensity Objects (%): 19%
  Population Membrane Permeable-Phenotype (%): 0%
  Population Mitochondria Different-Phenotype (%): 84%
  Population Mitotic Cells (%): 60%
  Population Normal (%): 80%
  Population Pyknosed Nuclei (%): 12%
  Population Tubulin-Different-Phenotype (%): 78%
  Total Cell Count: 61
[5]
  Population Apoptotic (%): 35%
  Population Fragmented Nuclei (%): 14%
  Population Healthy Nuclei (%): 73%
  Population Hoechst High Intensity Objects (%): 7%
  Population Membrane Permeable-Phenotype (%): 12%
  Population Mitochondria Different-Phenotype (%): 17%
  Population Mitotic Cells (%): 64%
  Population Normal (%): 92%
  Population Pyknosed Nuclei (%): 12%
  Population Tubulin-Different-Phenotype (%): 18%
  Total Cell Count: 962
[6]
  Population Apoptotic (%): 57%
  Population Fragmented Nuclei (%): 21%
  Population Healthy Nuclei (%): 65%
  Population Hoechst High Intensity Objects (%): 5%
  Population Membrane Permeable-Phenotype (%): 5%
  Population Mitochondria Different-Phenotype (%): 32%
  Population Mitotic Cells (%): 42%
  Population Normal (%): 94%
  Population Pyknosed Nuclei (%): 13%
  Population Tubulin-Different-Phenotype (%): 11%
  Total Cell Count: 73
[7]
  Population Apoptotic (%): 82%
  Population Healthy Nuclei (%): 79%
  Population Hoechst High Intensity Objects (%): 4%
  Population Membrane Permeable-Phenotype (%): 1%
  Population Mitochondria Different-Phenotype (%): 77%
  Population Mitotic Cells (%): 17%
  Population Normal (%): 95%
  Population Pyknosed Nuclei (%): 9%
  Population Tubulin-Different-Phenotype (%): 53%
  Total Cell Count: 151
[8]
  Population Apoptotic (%): 40%
  Population Fragmented Nuclei (%): 11%
  Population Healthy Nuclei (%): 77%
  Population Hoechst High Intensity Objects (%): 16%
  Population Membrane Permeable-Phenotype (%): 5%
  Population Mitochondria Different-Phenotype (%): 82%
  Population Mitotic Cells (%): 60%
  Population Normal (%): 83%
  Population Pyknosed Nuclei (%): 11%
  Population Tubulin-Different-Phenotype (%): 55%
  Total Cell Count: 55
[9]
  Population Apoptotic (%): 62%
  Population Fragmented Nuclei (%): 25%
  Population Healthy Nuclei (%): 56%
  Population Hoechst High Intensity Objects (%): 5%
  Population Membrane Permeable-Phenotype (%): 14%
  Population Mitochondria Different-Phenotype (%): 49%
  Population Mitotic Cells (%): 37%
  Population Normal (%): 94%
  Population Pyknosed Nuclei (%): 18%
  Population Tubulin-Different-Phenotype (%): 13%
  Total Cell Count: 1338
[10]
  Population Apoptotic (%): 53%
  Population Fragmented Nuclei (%): 27%
  Population Healthy Nuclei (%): 45%
  Population Hoechst High Intensity Objects (%): 6%
  Population Membrane Permeable-Phenotype (%): 24%
  Population Mitochondria Different-Phenotype (%): 48%
  Population Mitotic Cells (%): 46%
  Population Normal (%): 93%
  Population Pyknosed Nuclei (%): 27%
  Population Tubulin-Different-Phenotype (%): 12%
  Total Cell Count: 97
[11]
  Population Apoptotic (%): 91%
  Population Fragmented Nuclei (%): 17%
  Population Healthy Nuclei (%): 63%
  Population Hoechst High Intensity Objects (%): 2%
  Population Membrane Permeable-Phenotype (%): 5%
  Population Mitochondria Different-Phenotype (%): 60%
  Population Mitotic Cells (%): 8%
  Population Normal (%): 97%
  Population Pyknosed Nuclei (%): 19%
  Population Tubulin-Different-Phenotype (%): 43%
  Total Cell Count: 153
[12]
  Population Apoptotic (%): 57%
  Population Fragmented Nuclei (%): 20%
  Population Hoechst High Intensity Objects (%): 10%
  Population Membrane Permeable-Phenotype (%): 28%
  Population Mitochondria Different-Phenotype (%): 67%
  Population Mitotic Cells (%): 42%
  Population Normal (%): 89%
  Population Pyknosed Nuclei (%): 15%
  Population Tubulin-Different-Phenotype (%): 57%
  Total Cell Count: 59

## CCN(CC)CCCCNc1ncc2cc(-c3cc(OC)cc(OC)c3)c(NC(=O)NC(C)(C)C)nc2n1 [PD-173074]
[1]
  Population Apoptotic (%): 53%
  Population Fragmented Nuclei (%): 27%
  Population Healthy Nuclei (%): 4%
  Population Hoechst High Intensity Objects (%): 56%
  Population Membrane Permeable-Phenotype (%): 66%
  Population Mitochondria Different-Phenotype (%): 16%
  Population Mitotic Cells (%): 46%
  Population Normal (%): 43%
  Population Pyknosed Nuclei (%): 67%
  Population Tubulin-Different-Phenotype (%): 33%
  Total Cell Count: 280
[2]
  Population Apoptotic (%): 54%
  Population Fragmented Nuclei (%): 31%
  Population Healthy Nuclei (%): 11%
  Population Hoechst High Intensity Objects (%): 55%
  Population Membrane Permeable-Phenotype (%): 64%
  Population Mitochondria Different-Phenotype (%): 29%
  Population Mitotic Cells (%): 45%
  Population Normal (%): 44%
  Population Pyknosed Nuclei (%): 57%
  Population Tubulin-Different-Phenotype (%): 47%
  Total Cell Count: 186
[3]
  Population Fragmented Nuclei (%): 20%
  Population Healthy Nuclei (%): 52%
  Population Hoechst High Intensity Objects (%): 19%
  Population Membrane Permeable-Phenotype (%): 39%
  Population Mitochondria Different-Phenotype (%): 27%
  Population Normal (%): 80%
  Population Pyknosed Nuclei (%): 26%
  Population Tubulin-Different-Phenotype (%): 92%
  Total Cell Count: 206
[4]
  Population Apoptotic (%): 21%
  Population Fragmented Nuclei (%): 33%
  Population Healthy Nuclei (%): 34%
  Population Hoechst High Intensity Objects (%): 30%
  Population Membrane Permeable-Phenotype (%): 37%
  Population Mitochondria Different-Phenotype (%): 51%
  Population Mitotic Cells (%): 78%
  Population Normal (%): 69%
  Population Pyknosed Nuclei (%): 31%
  Population Tubulin-Different-Phenotype (%): 73%
  Total Cell Count: 129
[5]
  Population Apoptotic (%): 70%
  Population Fragmented Nuclei (%): 17%
  Population Healthy Nuclei (%): 8%
  Population Hoechst High Intensity Objects (%): 60%
  Population Membrane Permeable-Phenotype (%): 71%
  Population Mitochondria Different-Phenotype (%): 28%
  Population Mitotic Cells (%): 29%
  Population Normal (%): 39%
  Population Pyknosed Nuclei (%): 74%
  Population Tubulin-Different-Phenotype (%): 57%
  Total Cell Count: 298
[6]
  Population Apoptotic (%): 71%
  Population Fragmented Nuclei (%): 30%
  Population Healthy Nuclei (%): 15%
  Population Hoechst High Intensity Objects (%): 63%
  Population Membrane Permeable-Phenotype (%): 84%
  Population Mitochondria Different-Phenotype (%): 38%
  Population Mitotic Cells (%): 28%
  Population Normal (%): 36%
  Population Pyknosed Nuclei (%): 53%
  Population Tubulin-Different-Phenotype (%): 69%
  Total Cell Count: 168
[7]
  Population Apoptotic (%): 35%
  Population Fragmented Nuclei (%): 16%
  Population Healthy Nuclei (%): 54%
  Population Hoechst High Intensity Objects (%): 17%
  Population Membrane Permeable-Phenotype (%): 20%
  Population Mitochondria Different-Phenotype (%): 48%
  Population Mitotic Cells (%): 64%
  Population Normal (%): 82%
  Population Pyknosed Nuclei (%): 29%
  Population Tubulin-Different-Phenotype (%): 74%
  Total Cell Count: 202
[8]
  Population Apoptotic (%): 45%
  Population Fragmented Nuclei (%): 26%
  Population Healthy Nuclei (%): 33%
  Population Hoechst High Intensity Objects (%): 21%
  Population Membrane Permeable-Phenotype (%): 18%
  Population Mitochondria Different-Phenotype (%): 52%
  Population Mitotic Cells (%): 54%
  Population Normal (%): 78%
  Population Pyknosed Nuclei (%): 40%
  Population Tubulin-Different-Phenotype (%): 59%
  Total Cell Count: 113
